Measured values of several laboratories.
Lines come from different studies, so protocols differ.

| SMILES | cell line | test | conditions | IC50 [µM] |
| --- | --- | --- | --- | --- |
| C=C(F)C(=O)N1CCN(c2nc(OC[C@@H]3CCCN3C)nc3c2CCN(c2cccc4cccc(Cl)c24)C3)C[C@@H]1CC#N | OV56 | cell growth or viability, ATP luminescence | 3D culture | > 1 |
| CC(C)Oc1ccc(S(=O)(=O)c2ccc(Oc3cc(OCC(N)=O)c(C(=O)C(Cl)Cl)cc3[N+](=O)[O-])cc2)cc1 | NCI-H1299 | cell growth or viability, MTT | 72 h | 0.31 |
| C#CCOc1ccc(/C=C/c2cc(OC)cc(OC)c2-c2cnnn2C(=O)NCCC)cc1 | RAW264.7 | NO release, inhibitor, Griess | 24 h, LPS-stimulated | 0.7 |
| CCNCCCn1c2c(c3cc(OC)c(OC)cc3c1=O)C(=O)c1cc3c(nc1-2)OCO3 | HL-60 | cell growth or viability, MTS | 72 h | 0.27 |
| COc1cc(NC(=O)c2ccc(C#N)cc2)ccc1S(N)(=O)=O | RAW264.7 | cell growth or viability, MTT | 48 h | > 100 |
| COc1cc2c(NC3CCN(CCCC(=O)NCCCCCCCCCCCC(=O)N[C@H](C(=O)N4C[C@H](O)C[C@H]4C(=O)NCc4ccc(-c5scnc5C)cc4)C(C)(C)C)CC3)nc(N3CCC(F)(F)CC3)nc2cc1OCCCN1CCCC1 | NCI-H1299 | cell growth or viability, CCK-8 | 8 days | 5 |
| Cc1ccc(-c2cc(C(F)(F)F)nn2-c2ccc(S(N)(=O)=O)cc2)cc1 | RAW264.7 | NO release, inhibitor, Griess | 24 h, LPS-stimulated | > 20 |
| COc1ccc(NC(=O)C2=C(C)NC(C)=C(C(=O)Nc3cc(OC)c(Cl)cc3OC)C2c2cccc(Cl)c2)c(OC)c1 (centres unmarked) | Vero | cell growth or viability, MTT | – | 49.6 |
| COc1cc(NC(=O)c2cccc(C)c2)ccc1S(N)(=O)=O | RAW264.7 | cell growth or viability, MTT | 48 h | > 100 |
| COc1ccc(NC(=O)C2=C(C)NC(C)=C(C(=O)Nc3ccc(OC)cc3OC)C2c2cccc(Cl)c2)c(OC)c1 | Vero | cell growth or viability, MTT | – | 67.5 |
| COc1cc2c3c(n(CCCNCCO)c(=O)c2cc1OC)-c1nc2c(cc1C3=O)OCO2 | HL-60 | cell growth or viability, MTS | 72 h | 0.29 |
| COc1cc(NC(=O)c2ccccc2[N+](=O)[O-])ccc1S(N)(=O)=O | RAW264.7 | cell growth or viability, MTT | 48 h | > 100 |
| COc1ccc(NC(=O)C2=C(C)NC(C)=C(C(=O)Nc3ccc(OC)cc3OC)C2c2ccc(O)cc2)c(OC)c1 | Vero | cell growth or viability, MTT | – | 70.3 |
| CC1(C)CCC(CN2CCN(c3ccc(C(=O)NS(=O)(=O)c4ccc(NCC5CCOCC5)c([N+](=O)[O-])c4)c(Oc4cnc5[nH]ccc5c4)c3)CC2)=C(c2ccc(Cl)cc2)C1 | HL-60 | cell growth or viability, ATP luminescence | 48 h | 3.04 |
| COc1cc(NC(=O)c2cccc(I)c2)ccc1S(N)(=O)=O | RAW264.7 | cell growth or viability, MTT | 48 h | > 100 |
| CCCOc1ccc(/C=C/c2cc(OC)cc(OC)c2-c2cnnn2C(=O)NCCc2ccccc2)cc1 | RAW264.7 | NO release, inhibitor, Griess | 24 h, LPS-stimulated | 10.6 |
| CC(C)c1ccccc1[C@@H]1CCCN1C1CC2(CCN(c3ccc(C(=O)NS(=O)(=O)c4ccc(NC[C@H]5CC[C@](C)(O)CC5)c([N+](=O)[O-])c4)c(Oc4cnc5[nH]ccc5c4)c3)CC2)C1 | Maver1 | cell growth or viability, ATP luminescence | 48 h | 0.00096 |
